From ChEMBL document CHEMBL2040813, “4-Thiophenoxy-2-trichloromethyquinazolines display in vitro selective antiplasmodial activity against the human malaria parasite Plasmodium falciparum” (Bioorg Med Chem Lett, 2011) come the findings set out here.

The nature of data set [1]: Selectivity index, ratio of CC50 for human HepG2 cells to IC50 for chloroquine, pyrimethamine, and proguanil-resistant Plasmodium falciparum K1. Type of data set: functional. In outline: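 SI = HepG2 CC50 / K1 IC50. The read-out was MTT for 2 h, formazan dissolved in DMSO, A570 with 630 nm reference. Viability is expressed as % of untreated control, CC50 taken from the dose-response curve. The IC50 is from the SYBR Green K1 assay.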

In data set [2] the test system is Plasmodium falciparum. Briefly: Antiplasmodial activity against chloroquine, pyrimethamine, and proguanil-resistant Plasmodium falciparum K1 infected in human A+ erythrocytes after 72 hrs by SYBR Green-I fluorescence-based method. The data set is classed as functional, organism-based. Conditions: K1, 72 h. Summed up:
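Ring-stage cultures (5% sorbitol synchronised), maintained in A+ human erythrocytes with RPMI/HEPES/NaHCO3/10% A+ serum under 5% O2, 5% CO2. Assay at 2% haematocrit, 1% parasitaemia, graded compound concentrations, 72 h at 37 °C in triplicate. IC50 by nonlinear regression, mean of three independent experiments.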

Data set [3] in a line: Cytotoxicity against human HepG2 cells after 72 hrs by MTT assay. Type of data set: cell-based. In outline: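 Cells seeded in RPMI with 10% foetal bovine serum, L-glutamine, penicillin/streptomycin, 37 °C, 6% CO₂; after 24 h, compound dilutions added for 72 h. MTT (5 mg/mL in PBS) added 2 h at 37 °C, formazan dissolved in DMSO, absorbance 570 nm (reference 630 nm). Viability as percent of untreated cells; CC50 from dose–response curve; mean of three independent experiments.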

Data set [4] deals with Toxoplasma gondii. Put plainly: Antimicrobial activity against tachyzoites of Toxoplasma gondii expressing PRU-beta-Gal gene infected in HFF after 72 hrs by colorimetric microtiter assay. Type of data set: functional, organism-based.

Consider `ClC(Cl)(Cl)c1nc(Sc2ccccc2)c2ccccc2n1`, for which, in data set [1], the “Ratio CC50/IC50” value worked out at 18.4. The same molecule came in with an IC50 in data set [2] of 1.9 µM. In data set [3], this molecule had a CC50 at 72 h of 35 µM.
Take `Clc1ccccc1Sc1nc(C(Cl)(Cl)Cl)nc2ccccc12`: in data set [1], the “Ratio CC50/IC50” value is 9.3. Further, in data set [2], the IC50 was found to be 2.8 µM. In data set [3], it took 26 µM to reach half-maximal cytotoxicity (CC50 at 72 h).
The like results for `Clc1cccc(Sc2nc(C(Cl)(Cl)Cl)nc3ccccc23)c1` were, in that order, 7.3, 2.2 µM and 16 µM.
As for `Fc1ccccc1Sc1nc(C(Cl)(Cl)Cl)nc2ccccc12`, the “Ratio CC50/IC50” value in data set [1] is given as 12.2. Also, in data set [2], the IC50 was 2.3 µM. Further, it took 28 µM to reach half-maximal cytotoxicity in data set [3] (CC50 at 72 h).
The like results for `Fc1cccc(Sc2nc(C(Cl)(Cl)Cl)nc3ccccc23)c1` were, in that order, 8.2, 1.9 µM and 15.5 µM.
For `Fc1ccc(Sc2nc(C(Cl)(Cl)Cl)nc3ccccc23)cc1`, the “Ratio CC50/IC50” value in data set [1] was over 25. In data set [2], this molecule returned an IC50 of 1.2 µM. The molecule also yielded a CC50 at 72 h in data set [3] of over 30 µM.
Consider `FC(F)(F)c1ccccc1Sc1nc(C(Cl)(Cl)Cl)nc2ccccc12`, for which, in data set [1], the “Ratio CC50/IC50” value amounted to 11.2. The midpoint of inhibition in data set [2], the IC50, lay at 2.5 µM. In data set [3], this molecule gave a 50% cytotoxic concentration (CC50) at 72 h of 28 µM.
The matching figures for `FC(F)(F)c1cccc(Sc2nc(C(Cl)(Cl)Cl)nc3ccccc23)c1`: 8, 2.2 µM and 17.5 µM.
Take `FC(F)(F)c1ccc(Sc2nc(C(Cl)(Cl)Cl)nc3ccccc23)cc1`: in data set [1], the “Ratio CC50/IC50” value is reported as 13. Besides, the IC50 in data set [2] turned out to be 1 µM. In addition, the midpoint of cytotoxicity in data set [3], the CC50 at 72 h, lay at 13 µM.
The like results for `Cc1ccccc1Sc1nc(C(Cl)(Cl)Cl)nc2ccccc12` were, in that order, 7.4, 7 µM and 52 µM.
For `Cc1cccc(Sc2nc(C(Cl)(Cl)Cl)nc3ccccc23)c1`, the “Ratio CC50/IC50” value in data set [1] is listed as 18.4. Besides, the midpoint of inhibition in data set [2], the IC50, lay at 1.9 µM. Moreover, the CC50 at 72 h in data set [3] turned out to be 35 µM.
In the case of `Cc1ccc(Sc2nc(C(Cl)(Cl)Cl)nc3ccccc23)cc1`, in data set [1], the “Ratio CC50/IC50” value was over 19. Also, half-maximal inhibition in data set [2] (IC50) was put at 1.6 µM. This molecule showed a CC50 at 72 h in data set [3] of over 30 µM.
The matching figures for `COc1ccccc1Sc1nc(C(Cl)(Cl)Cl)nc2ccccc12`: 8.2, 3.9 µM and 32 µM.
The matching figures for `COc1cccc(Sc2nc(C(Cl)(Cl)Cl)nc3ccccc23)c1`: 6, 2 µM and 12 µM.
As to `COc1ccc(Sc2nc(C(Cl)(Cl)Cl)nc3ccccc23)cc1`, in data set [1], the “Ratio CC50/IC50” value is over 3.2. For the same molecule, inhibition in data set [2] was half-maximal at 2.5 µM (IC50). The molecule also had a cytotoxic concentration (CC50) at 72 h in data set [3] of over 8 µM.
`Clc1ccc(Sc2nc(C(Cl)(Cl)Cl)nc3ccccc23)c(Cl)c1`: the “Ratio CC50/IC50” value in data set [1] is reported as 12.1. In data set [2], this molecule showed an IC50 of 1.5 µM. For the same molecule, the CC50 at 72 h in data set [3] stood at 18.2 µM.
For `Clc1ccc(Sc2ncnc3ccccc23)cc1`, the “Ratio CC50/IC50” value in data set [1] was found to be 3.8. Moreover, the IC50 in data set [2] is 4.4 µM. In addition, the half-maximal cytotoxic concentration (CC50) at 72 h in data set [3] amounted to 16.7 µM.
For the molecule `FC(F)(F)c1nc(Sc2ccc(Cl)cc2)c2ccccc2n1`, the IC50 in data set [2] is over 15 µM. This molecule showed a CC50 at 72 h in data set [3] of over 15 µM.
As to `Clc1nc(C(Cl)(Cl)Cl)nc2ccccc12`, the “Ratio CC50/IC50” value in data set [1] is reported as over 2.3. In data set [3], the CC50 at 72 h is over 125 µM.
On to `C[C@H]1c2cccc(O)c2C(=O)C2=C(O)[C@]3(O)C(=O)C(C(N)=O)=C(O)[C@@H](N(C)C)[C@@H]3[C@@H](O)[C@@H]21.O` [DOXYCYCLINE], for which the “Ratio CC50/IC50” value in data set [1] is reported as 4. The IC50 in data set [2] came out at 5 µM.
On to `CCc1nc(N)nc(N)c1-c1ccc(Cl)cc1` [PYRIMETHAMINE], for which the IC50 in data set [4] worked out at 0.8 µM.
